Values after ≈ are worked out from the molar mass of the structure shown.
Key:
[1] = Half life in CD-1 mouse plasma at 1 uM by LC-MS/MS analysis; assay type: ADME, cell-free
Summary of the method: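 Lithium-heparinized CD-1 mouse plasma was spiked with 1 μM substrate and incubated at 37 °C for 3 h, sampling at 0, 0.167, 1, 2 and 3 h (n = 2). Samples underwent acetonitrile protein precipitation with tolbutamide as internal standard. Analysis was by reversed-phase UPLC-ESI-MS/MS in MRM mode.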

SW480 = assay: (§1) Inhibition of TNKS in human SW480 cells assessed as degradation of total pool of beta-catenin after 40 to 48 hrs; assay type: cell-based; settings: dose or concentration not given here
Summary of the method: (§2)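 SW480 cells were seeded at 10 000/well in MEMα with 10% HI FBS, GlutaMAX, pyruvate and 10 mM HEPES. They were treated with a 10-point, 3-fold dilution series at 0.1% final DMSO for 40–48 h at 37 °C, then lysed. Total β-catenin was measured by MSD sandwich immunoassay (polyclonal capture, SULFO-TAG mAb detection).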

[2] = molecular target: T1, Poly [ADP-ribose] polymerase tankyrase-1 (Homo sapiens, UniProt O95271); assay: Inhibition of 6x-His-tagged TNKS1 (unknown origin) after 60 mins
T1 sequence (O95271 whole entry): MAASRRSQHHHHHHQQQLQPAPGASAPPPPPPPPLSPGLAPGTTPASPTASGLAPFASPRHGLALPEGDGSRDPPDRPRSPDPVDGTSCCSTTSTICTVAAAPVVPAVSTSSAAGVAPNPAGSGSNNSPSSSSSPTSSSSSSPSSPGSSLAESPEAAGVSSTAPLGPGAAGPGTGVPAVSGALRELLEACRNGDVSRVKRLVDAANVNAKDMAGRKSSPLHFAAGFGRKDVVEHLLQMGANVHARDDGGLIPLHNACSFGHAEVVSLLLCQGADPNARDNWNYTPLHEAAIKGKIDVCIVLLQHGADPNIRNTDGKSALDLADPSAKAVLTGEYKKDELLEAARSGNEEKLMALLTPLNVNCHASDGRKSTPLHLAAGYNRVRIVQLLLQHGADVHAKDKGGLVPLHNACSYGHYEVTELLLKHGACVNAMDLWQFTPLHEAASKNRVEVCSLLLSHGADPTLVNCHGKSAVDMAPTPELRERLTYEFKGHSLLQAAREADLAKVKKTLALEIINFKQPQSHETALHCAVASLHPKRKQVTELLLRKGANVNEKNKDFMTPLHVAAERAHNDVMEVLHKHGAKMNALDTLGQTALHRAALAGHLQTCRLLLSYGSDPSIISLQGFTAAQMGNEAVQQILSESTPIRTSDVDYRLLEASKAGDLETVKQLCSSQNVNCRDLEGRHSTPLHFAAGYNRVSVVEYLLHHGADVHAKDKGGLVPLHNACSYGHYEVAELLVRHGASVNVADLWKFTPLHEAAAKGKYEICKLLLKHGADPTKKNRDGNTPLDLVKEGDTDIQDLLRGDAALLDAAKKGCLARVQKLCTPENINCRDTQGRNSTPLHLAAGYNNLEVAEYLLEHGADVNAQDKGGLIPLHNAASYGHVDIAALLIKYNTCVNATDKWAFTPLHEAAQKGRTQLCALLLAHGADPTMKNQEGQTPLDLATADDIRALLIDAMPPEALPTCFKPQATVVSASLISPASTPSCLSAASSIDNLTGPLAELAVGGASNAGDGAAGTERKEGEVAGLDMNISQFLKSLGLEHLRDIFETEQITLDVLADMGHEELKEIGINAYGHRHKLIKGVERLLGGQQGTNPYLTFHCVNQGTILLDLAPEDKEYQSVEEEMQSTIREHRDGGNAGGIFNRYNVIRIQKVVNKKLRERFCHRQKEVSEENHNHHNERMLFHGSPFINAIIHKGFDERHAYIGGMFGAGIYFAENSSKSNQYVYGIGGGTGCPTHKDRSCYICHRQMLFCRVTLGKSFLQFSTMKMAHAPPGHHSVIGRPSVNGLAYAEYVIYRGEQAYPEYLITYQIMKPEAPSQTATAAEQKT

Plasma = assay: Unbound plasma concentration in athymic nude mouse xenografted with human DLD1 cells at 50 mg/kg, po qd administered for 3 days measured 24 hrs post last dose; assay type: ADME, organism-based, DLD-1; set-up: dose 50 mg/kg, route oral; settings: in vivo
Summary of the method: (§3)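 Athymic nude mice carried subcutaneous DLD-1 tumors engineered with a Wnt-responsive STF firefly luciferase and a constitutive Renilla luciferase. At about 250 mm³, mice were randomized (n = 4 per group) and dosed orally once daily for 3 days at 10 or 50 mg/kg, or with vehicle. Tumor axin2 was measured by MSD immunoassay. STF was read by Dual-Glo, firefly normalized to Renilla. Plasma was taken for exposure.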

Mus musculus [3] = assay: Ex vivo inhibition of TNKS in tumor of athymic nude mouse xenografted with human DLD1 cells assessed as inhibition of super-Topflash reporter gene transcription at 50 mg/kg, po qd administered for 3 days measured 24 hrs post last dose by dual-glo luciferase reporter gene assay relative to control; assay type: functional; settings: DLD-1; summary of the method: as §3
Mus musculus [4] = assay: Ex vivo inhibition of TNKS in tumor of athymic nude mouse xenografted with human DLD1 cells assessed as inhibition of super-Topflash reporter gene transcription at 10 mg/kg, po qd administered for 3 days measured 24 hrs post last dose by dual-glo luciferase reporter gene assay relative to control; assay type: functional; settings: DLD-1; summary of the method: as §3
[5] = Oral bioavailability in rat at 2 mg/kg; assay type: ADME, organism-based; settings: in vivo
[6] = Tmax in CD-1 mouse at 30 mg/kg, po; assay type: ADME, organism-based; set-up: dose 30 mg/kg, route oral; settings: in vivo
Summary of the method: (§4)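 Male CD-1 mice given a single oral dose of 30 mg/kg. Vehicle was 10% Pluronic F68, 30% HPBCD and 60% water, pH adjusted to 10.0 with NaOH for most compounds or to 2.5 with methanesulfonic acid for one. Mean plasma PK parameters were reported.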

[7] = AUC (0 to infinity) in CD-1 mouse at 30 mg/kg, po; assay type: ADME, organism-based; set-up: time infinity, dose 30 mg/kg, route oral; settings: plasma; summary of the method: as §4
[8] = Cmax in CD-1 mouse at 30 mg/kg, po; assay type: ADME, organism-based; set-up: dose 30 mg/kg, route oral; settings: in vivo; summary of the method: as §4
[9] = Half life in rat at 0.5 mg/kg, iv; assay type: ADME, organism-based; set-up: dose 0.5 mg/kg, route intravenous; settings: in vivo
Summary of the method: (§5)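 Male rats received a single intravenous dose of 0.5 mg/kg. Mean clearance, steady-state volume of distribution and half-life were reported.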

[10] = Volume of distribution at steady state in rat at 0.5 mg/kg, iv; assay type: ADME, organism-based; set-up: dose 0.5 mg/kg, route intravenous; settings: in vivo, read-out: Vdss; summary of the method: as §5
[11] = Inhibition of TNKS in human DLD1 cells expressing APC mutant assessed as inhibition of super-Topflash reporter gene transcription after 40 to 48 hrs by dual-glo luciferase reporter gene assay; assay type: cell-based; settings: DLD-1
Summary of the method: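 DLD-1 cells carried an 8× TCF-driven firefly luciferase and an EF1a-driven Renilla luciferase, and were seeded at 10 000/well in RPMI with 10% FBS without antibiotics. A 10-point, 3-fold dilution series starting at 10 μM was applied for 40–48 h at 37 °C. Firefly and Renilla activities were read with Dual-Glo reagents.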

[12] = Inhibition of TNKS in human SW480 cells assessed as accumulation of axin-2 into cytoplasmic foci after 24 hrs by Hoechst dye-based assay; settings: SW480, 24 h
[13] = as §1; assay type: cell-based; summary of the method: as §2
[14] = Clearance in rat at 0.5 mg/kg, iv; assay type: ADME, organism-based; set-up: dose 0.5 mg/kg, route intravenous; settings: in vivo; summary of the method: as §5
[15] = Fraction unbound in mouse plasma at 5 uM after 5 hrs by equilibrium dialysis method; assay type: ADME, cell-free
Summary of the method: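 Mouse plasma was spiked to a final 5 μM and equilibrium-dialyzed against plasma water (ultrafiltrate) for 5 h at 37 °C in a CO2 incubator, using a rapid equilibrium dialysis device. Fraction unbound was determined in duplicate.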

[16] = Solubility in fasted state simulated intestinal fluid at pH 6.8; assay type: ADME
[17] = Volume of distribution at steady state in rat at 5 mg/kg, iv; assay type: ADME, organism-based; set-up: dose 5 mg/kg, route intravenous; settings: in vivo, read-out: Vdss
[18] = Half life in rat at 5 mg/kg, iv; assay type: ADME, organism-based; set-up: dose 5 mg/kg, route intravenous; settings: in vivo
Rattus norvegicus [19] = assay: Clearance in rat at 5 mg/kg, iv; assay type: ADME, organism-based; set-up: dose 5 mg/kg, route intravenous; settings: in vivo
Rattus norvegicus [20] = assay: AUC (infinity) in rat at 5 mg/kg, iv; assay type: ADME, organism-based, Plasma; set-up: time infinity, dose 5 mg/kg, route intravenous; settings: in vivo
[21] = Intrinsic clearance in rat liver microsomes at 1 uM after 30 mins; assay type: ADME; settings: read-out: CLH
Summary of the method: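 Substrate depletion in rat liver microsomes: 0.25 mg protein/mL, 1 mM NADPH and 2 mM MgCl2 in 50 mM potassium phosphate, pH 7.4, prewarmed to 37 °C. Test compound was added to a final 1 μM, and parent loss was measured after 30 min at 37 °C.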

SMILES	half-life at 1 µM [1]	IC50 [2]	Cp(f) (Plasma)	inhibition in vivo at 50 mg/kg (Mus musculus [3])	inhibition in vivo at 10 mg/kg (Mus musculus [4])	bioavailability [5]	Tmax [6]	AUC(0-inf) [7]	Cmax [8]	half-life [9]	Vd [10]	IC50 [11]	EC50 [12]	IC50 [13]	clearance [14]	fraction unbound at 5 h, 5 µM [15]	solubility [16]	other results
Cn1nc(-c2ccc(NC(=O)CCc3nc4ccccc4c(=O)[nH]3)cc2)c2ccccc21	> 16.7 h	400 nM																inhibition (SW480): > 50%
N#Cc1ccc(O[C@H]2CC[C@H](NC(=O)CCSc3nc4ccccc4c(=O)[nH]3)CC2)cc1			0.009 µM	79%	70%	21%	1.5 h	141 µM·h	24.2 µM	2.8 h	0.32 L/kg	0.3 nM	4 nM	1.9 nM	2 mL/min/kg	0.006		
COc1ccccc1NC(=O)c1ccc(NC(=O)CCc2nc3ccccc3c(=O)[nH]2)cc1	0.667 h	10 nM												160 nM			6.6 µg/mL (≈ 14.9 µM)	Vd [17]: 4.69 L/kg; half-life [18]: 0.37 h; CL (Rattus norvegicus [19]): 182 mL/min/kg; AUC (Rattus norvegicus [20]): 0.11 µM·h
O=C(CCSc1nc2ccccc2c(=O)[nH]1)N[C@H]1CC[C@H](c2nnc(-c3ccccc3)o2)CC1			0.013 µM	58%	51%	13%	0.58 h	49.5 µM·h	18.7 µM	1.8 h	0.7 L/kg	0.6 nM	3.9 nM	4 nM	13.8 mL/min/kg	0.017	7 µg/mL (≈ 14.7 µM)	microsomal CLint at 1 µM [21]: 57 µL/min/mg

Source: ChEMBL document CHEMBL3108694, “Development of novel dual binders as potent, selective, and orally bioavailable tankyrase inhibitors” (J Med Chem, 2013)
